# The entries come from a sample that favours hits as a whole.
# CHOP inh: inhibitors of CHOP promoter induction, primary screen, cell-based, unfolded protein response, luciferase reporter. CHO-K1 CHOP-promoter luciferase, tunicamycin-induced, 15-18 h. AID 2732, 2010. 220,000 tested, 3.8% active. inhibition, % at 10 µM;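 active = compounds that reduced the stress-induced luciferase reporter signal by more than about 70% of percent inhibition, limit read from the data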;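 also: 0% = tunicamycin plus vehicle and 100% = wells without tunicamycin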
# A1 inh: caspase 3/7 activation in MEF A1-2A-BIM cells, primary screen, A1 inhibitor project, cell-based, luminescence, HTS; caspase activation, % (no concentration beside the values); Caspase-Glo 3/7 luminescence, 3 h; percent of clofoctol response, vehicle zero; AID 2462, 2010; 330,000 tested, 0.066% active;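 active = over half of replicate activation scores above 10%, or exactly half above 10 with the replicate mean above 10; inconclusive = replicate mean below 10 yet half the replicates above 10; inactive = over half of replicates below 10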
# CHOP UPR activ: activators of apoptotic CHOP UPR arm, primary screen, cell-based, CHO-CHOP luciferase reporter, luminescence, uHTS; UPR activation; percent of tunicamycin response over DMSO baseline; activation, % at 10 µM; 330,000 tested, 0.34% active;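 active = at 10 µM dose, activation of 40% or more, normalized to positive control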;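 also: 100% = tunicamycin at 10 µg/mL and 0% = DMSO alone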
#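 System: CHO-CHOP luciferase reporter cell line | Buffer or medium: F12 medium containing 10% fetal bovine serum | Doses: One dose, 10 µM in 0.5% DMSO | Times: 6 h compound exposure at 37 °C after overnight seeding | Signal: Luciferase luminescence | Read-out: % activation vs tunicamycin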
# UPR XBP1 act: activators of adaptive XBP1 UPR arm, primary screen, cell-based, CHO-XBP1 luciferase reporter, luminescence, uHTS. IRE1-XBP1 UPR activation; percent of tunicamycin response, DMSO as zero. activation, % at 20 µM. 330,000 tested, 0.33% active;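 active = versus positive control, 20 µM dose yields 30% or more activation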;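 also: 100% = tunicamycin at 10 µg/mL and 0% = DMSO only wells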
#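 assay system = CHO-XBP1 luciferase reporter cells | amount = 1000 cells/well | buffer or medium = F12 plus 10% FBS | compound dosing = single point, 20 µM final compound, 1% DMSO | incubation = 16-18 h cell attachment at 37 °C, then 6 h compound exposure | detection = Steady-Glo luminescence read | controls = tunicamycin 10 µg/mL and vehicle-only wells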
# * marks the source's active call; other numbers are inactive results; ? = inconclusive; / = not tested or not shown.
SMILES,CHOP inh,A1 inh,CHOP UPR activ,UPR XBP1 act
COC(=O)c1ccccc1NC(=O)Nc1cccnc1,0,1,-2,-3
COc1ccc(CC2S/C(=N/N=C/c3ccccc3O)NC2=O)cc1 (stereo not drawn),70*,0,3,1
Cc1ccc(NC(=O)CCNS(=O)(=O)c2ccc3c(c2)oc(=O)n3C)cc1,28,0,2,-1
O=C1c2cccc3cccc(c23)C(=O)N1c1nccs1,24,1,0,2
COc1ccc2cc(C(c3nnnn3CCc3ccccc3)N3CCCC(C)C3)c(=O)[nH]c2c1 (stereo not drawn),87*,?,-2,-4
Fc1ccc(CSc2nc3ncc(Br)cc3[nH]2)cc1,74*,0,-1,0
CC(=O)c1c(C(=O)O)c2ccccc2[nH]c1=O,-1,0,1,-1
S=C(Nc1ccc(Cl)cc1)NC1CCCCC1,13,0,0,5
CCOC(=O)c1cccc(P(=O)(C(C)(C)C)C(C)(C)C)c1,-1,0,-1,-1
CCOc1ccc(NC(=S)NNc2ccnc3cc(Cl)ccc23)cc1,-19,-1,1,-4
O=c1[nH]c(C2CCCN(S(=O)(=O)c3ccccc3)C2)nc2c1nnn2Cc1ccc2c(c1)OCCO2 (stereo not drawn),/,0,1,-2
CC(C)Cn1cnc2c1c(=O)n(CC(=O)N(C)C)c(=O)n2Cc1ccccc1,23,-1,0,-1
CCn1c2c(c3cc(Cl)ccc31)CCCC2=O,76*,0,-2,3
O=C(N/C(=C/c1cccnc1)C(=O)N1CCCCCC1)c1ccccc1,/,0,0,3
CCN(CC)S(=O)(=O)c1cccc(NC(=O)COC(=O)c2cc(C)oc2C)c1,72*,0,5,-3
Cn1cc(/C=N/n2cnc3sc4c(c3c2=O)CCCC4)c2ccccc21,0,0,0,3
FC(F)(F)c1nc(N2CCCC2)ncc1-c1nnnn1-c1ccccc1,72*,-1,2,0
CCOC(=O)c1cc2c3ccccc3n(CC)c2nc1N,73*,0,-3,4
O=C(N/N=C/c1ccc(O)cc1O)/C(=C/c1ccccc1)CCO,60,-1,3,0
O=C(NNC(=S)Nc1ccc(Cl)c(Cl)c1)c1ccccn1,47,1,8,-1
CCC(CC)NC(=O)COC(=O)c1ccc(OCC(=O)Nc2ccccc2OC)c(OC)c1,82*,0,2,18
Cc1ccc2c(c1)Oc1ccc([N+](=O)[O-])cc1C(=O)N2,-9,0,-1,0
O=C(CCC(=O)c1ccc(F)cc1)Nc1cc(Cl)cc(Cl)c1,84*,0,0,2
CC(=O)Nc1sc(N/N=C\c2cccc(Cl)c2)nc1-c1cccs1,96*,?,3,0
CN(CC(=O)Nc1c(Cl)cccc1Cl)C(=O)c1ccc2ccccc2n1,/,/,-1,-2
SMILES,CHOP inh,A1 inh,CHOP UPR activ,UPR XBP1 act
CC12CCC(c3nnc(SCc4ccc(Cl)cc4)nc31)C2(C)C (stereo not drawn),74*,0,-1,-1
COc1ccc2nc(N3C(=O)C(O)=C(C(=O)c4ccco4)C3c3ccc(C)o3)sc2c1 (stereo not drawn),/,/,3,0
O=C(CSc1nncc2ccccc12)Nc1cccc(O)c1,/,-1,0,-4
COCCOC(=O)c1[nH]c2c(c1C)C(=O)CC(c1cccs1)C2 (stereo not drawn),-8,/,/,/
Cc1cc(C)cc(-n2c3nc4ccccc4nc3c3c(=O)n(Cc4ccco4)cnc32)c1,103*,-1,-2,0
CCCN(CCC)S(=O)(=O)c1ccc(C(=O)Nc2nc3c(s2)CCc2ccccc2-3)cc1,78*,1,16,14
COc1nc(OCC#N)nc(N2CCCCC2)n1,5,0,0,-1
O=[N+]([O-])c1ccc(O)c(/C=N/Nc2nn[nH]n2)c1,8,0,2,0
COc1ccc(C(=O)C(CCCCC(CN(C)C)C(=O)c2ccc(OC)cc2)CN(C)C)cc1 (stereo not drawn),-21,0,0,2
c1ccc(-c2ccc(-c3nc(-c4ccccn4)no3)cc2)cc1,105*,0,-9,-9
COc1ccc(C(=O)COC(=O)CN2C(=O)NC3(CC(C)CC(C)(C)C3)C2=O)c(OC)c1 (stereo not drawn),/,/,-1,-3
Cc1ccccc1Cn1c(=N)n(CC(=O)c2ccc([N+](=O)[O-])cc2)c2ccccc21,84*,1,/,/
CC(C)CC(c1nnnn1CC1CCCO1)N1CCN(c2cccc(Cl)c2)CC1 (stereo not drawn),83*,0,1,-5
N#Cc1c(N)nc2c(c1-c1ccccc1)CCCC2,27,0,0,3
CS/C(=N\S(=O)(=O)c1ccc(Cl)cc1)c1ccccc1,77*,0,-1,0
C=CCSc1nc2ccccc2n1C(=O)/C=C/c1ccc(OC)c(OC)c1,109*,1,/,/
COc1ccc(/C=N/Nc2snc(SC)c2C#N)cc1OC,76*,-1,9,15
COc1ccc(-c2onc(C)c2-c2ccc(C(=O)OC(C)C)o2)c(O)c1,82*,0,-1,-2
CCn1c(=O)c([N+](=O)[O-])c(Cl)c2ccccc21,108*,?,-10,-6
FC(F)(F)c1ccc(CSc2nccn2-c2ccccc2)cc1,-2,0,3,0
CCn1c(C)cc(/C=C2/NC(=O)N(CC(=O)Nc3cccc(C)c3)C2=O)c1C,51,0,/,/
CCOCCn1c(=NC(=O)c2cc(Cl)sc2Cl)sc2cc(S(N)(=O)=O)ccc21,90*,1,1,1
CCCCNS(=O)(=O)c1ccc2nc(-c3cccnc3)cc(C(=O)NC(C)CC)c2c1 (stereo not drawn),101*,0,-3,-3
O=C(Cc1ccc(Cl)cc1Cl)Nc1cccc(S(=O)(=O)Nc2ccccc2F)c1,87*,0,0,-4
CCOc1cccc(C(=O)Nc2cccc(-c3nnc(-c4ccccc4)o3)c2)c1,46,0,7,-1
COc1ccccc1N1CCN(CCCCOc2cccc3ccccc23)CC1,84*,0,0,-1
Brc1ccc(-c2ccc(C3Nc4cccc5cccc(c45)N3)o2)cc1,/,-1,6,37*
COc1cc(NS(=O)(=O)c2cc(C(=O)N3CCN(C(C)=O)CC3)ccc2OC)cc(OC)c1,-7,0,-1,-2
Cc1ccc(S(=O)(=O)N2CCOCC2)cc1NC(=O)CSc1cccc[n+]1[O-],7,0,2,-1
CCCCCCc1cc2cc(S(=O)(=O)c3ccc(F)cc3)c(=O)oc2cc1O,94*,-1,-2,-4

# Source: PubChem BioAssay
